Measured values published in ChEMBL document CHEMBL3351838, “Ligand-based pharmacophore modeling and virtual screening for the discovery of novel 17β-hydroxysteroid dehydrogenase 2 inhibitors” (J Med Chem, 2014).

Assays:
[1] = biological target: T1, 11-beta-hydroxysteroid dehydrogenase type 2 (Homo sapiens) (UniProt P80365); assay: Inhibition of 11beta-HSD2 (unknown origin) expressed in HEK293 cells lysate assessed as residual enzyme activity at 20 uM; type: cell-free
T1 sequence (whole entry): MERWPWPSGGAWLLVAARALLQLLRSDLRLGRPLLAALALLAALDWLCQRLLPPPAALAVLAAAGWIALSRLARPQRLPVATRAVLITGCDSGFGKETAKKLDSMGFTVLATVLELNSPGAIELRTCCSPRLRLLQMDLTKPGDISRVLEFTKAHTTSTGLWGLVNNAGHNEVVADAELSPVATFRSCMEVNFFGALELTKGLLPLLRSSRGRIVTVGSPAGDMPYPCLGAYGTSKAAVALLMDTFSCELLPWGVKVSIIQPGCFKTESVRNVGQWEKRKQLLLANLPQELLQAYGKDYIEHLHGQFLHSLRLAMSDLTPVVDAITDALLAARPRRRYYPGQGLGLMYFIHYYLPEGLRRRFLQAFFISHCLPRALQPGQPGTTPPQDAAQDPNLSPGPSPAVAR
Outline: (§1)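 Lysates of stably transfected cells expressing 11β-HSD1 or 11β-HSD2, 10 min at 37 °C in TS2 buffer (pH 7.4) with inhibitor or 0.2% DMSO solvent. Reactions stopped after 10 min with excess unlabeled cortisone/cortisol. Steroids separated by TLC and quantified by scintillation counting. At least three independent measurements. Lines 2 and 3 report rest activity at 20 μM as % of control.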

[2] = biological target: T2, 17-beta-hydroxysteroid dehydrogenase type 1 (Homo sapiens) (UniProt P14061); assay: Inhibition of 17beta-HSD1 (unknown origin) expressed in HEK293 cells lysate assessed as residual enzyme activity at 20 uM; type: cell-free
T2 sequence (whole entry): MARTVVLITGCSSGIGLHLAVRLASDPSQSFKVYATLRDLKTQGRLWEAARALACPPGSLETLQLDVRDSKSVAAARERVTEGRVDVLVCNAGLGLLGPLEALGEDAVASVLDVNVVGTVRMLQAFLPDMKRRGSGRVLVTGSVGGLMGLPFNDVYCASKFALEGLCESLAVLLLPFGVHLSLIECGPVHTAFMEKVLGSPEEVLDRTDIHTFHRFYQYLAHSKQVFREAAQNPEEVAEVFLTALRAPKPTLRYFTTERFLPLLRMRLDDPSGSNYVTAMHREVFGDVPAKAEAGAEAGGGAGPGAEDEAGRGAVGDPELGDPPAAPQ
Outline: (§2)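 Lysate of HEK-293 cells transfected by calcium phosphate with human 17β-HSD1, harvested after 48 h. Incubated 10 min at 37 °C in TS2 buffer (pH 7.4) with inhibitor or 0.2% DMSO/chloroform. Substrate 190 nM unlabeled plus 10 nM radiolabeled estrone with 500 μM NADPH. Stopped with excess estradiol/estrone. TLC separation and scintillation counting; at least three independent measurements.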

[3] = biological target: T3, 17-beta-hydroxysteroid dehydrogenase type 3 (Homo sapiens) (UniProt P37058); assay: Inhibition of 17beta-HSD3 (unknown origin) expressed in intact HEK293 cells assessed as residual enzyme activity at 20 uM; type: cell-based
T3 sequence (whole entry): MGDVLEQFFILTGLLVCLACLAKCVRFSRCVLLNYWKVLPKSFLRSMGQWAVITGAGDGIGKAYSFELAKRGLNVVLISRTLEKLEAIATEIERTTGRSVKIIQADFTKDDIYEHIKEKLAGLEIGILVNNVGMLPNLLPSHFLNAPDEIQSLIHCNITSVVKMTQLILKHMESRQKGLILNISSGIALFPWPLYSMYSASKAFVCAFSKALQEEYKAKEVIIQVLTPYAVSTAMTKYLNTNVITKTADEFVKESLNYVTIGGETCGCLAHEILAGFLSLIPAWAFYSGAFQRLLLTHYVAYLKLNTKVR
Outline: (§3)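 HEK-293 cells transiently transfected with 17β-HSD3 by calcium phosphate were seeded at 15 000 cells/well and tested 24 h later in charcoal-treated DMEM. Inhibitor was preincubated 20 min at 37 °C. Substrate was 190 nM unlabeled plus 10 nM radiolabeled androstenedione for 30 min. Reactions stopped with excess androstenedione/testosterone. TLC separation and scintillation counting.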

[4] = biological target: T4, 17-beta-hydroxysteroid dehydrogenase type 2 (Homo sapiens, UniProt P37059); assay: Inhibition of 17beta-HSD2 (unknown origin) expressed in HEK293 cells lysate; type: cell-free
T4 sequence (P37059 whole entry): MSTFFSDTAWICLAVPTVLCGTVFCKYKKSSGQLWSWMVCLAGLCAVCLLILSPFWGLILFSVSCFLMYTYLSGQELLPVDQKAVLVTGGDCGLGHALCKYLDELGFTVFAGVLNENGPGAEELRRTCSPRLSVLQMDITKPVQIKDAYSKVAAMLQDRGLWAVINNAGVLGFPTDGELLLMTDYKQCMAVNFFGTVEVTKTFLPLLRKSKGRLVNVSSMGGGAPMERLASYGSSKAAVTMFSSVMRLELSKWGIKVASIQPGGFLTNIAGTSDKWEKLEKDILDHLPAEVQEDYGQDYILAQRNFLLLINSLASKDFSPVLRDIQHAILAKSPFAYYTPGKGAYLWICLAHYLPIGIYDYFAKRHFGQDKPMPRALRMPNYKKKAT
Outline: (§4)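 Human 17β-HSD2 from lysates of calcium-phosphate-transfected HEK-293 cells (harvested 48 h). Incubated 10 min at 37 °C in TS2 buffer (pH 7.4) with inhibitor or 0.2% DMSO/chloroform. Substrate 190 nM unlabeled plus 10 nM radiolabeled estradiol with 500 μM NAD+. Stopped with excess estradiol/estrone. Radiolabeled steroids separated by TLC and counted; at least three independent measurements. Rest activity at 20 μM as % of control.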

[5] = biological target: T5, 11-beta-hydroxysteroid dehydrogenase 1 (Homo sapiens, UniProt P28845); assay: Inhibition of 11beta-HSD1 (unknown origin) expressed in HEK293 cells lysate assessed as residual enzyme activity at 20 uM; type: cell-free; outline: as §1
Target sequence in this assay (P28845 whole entry, looked up): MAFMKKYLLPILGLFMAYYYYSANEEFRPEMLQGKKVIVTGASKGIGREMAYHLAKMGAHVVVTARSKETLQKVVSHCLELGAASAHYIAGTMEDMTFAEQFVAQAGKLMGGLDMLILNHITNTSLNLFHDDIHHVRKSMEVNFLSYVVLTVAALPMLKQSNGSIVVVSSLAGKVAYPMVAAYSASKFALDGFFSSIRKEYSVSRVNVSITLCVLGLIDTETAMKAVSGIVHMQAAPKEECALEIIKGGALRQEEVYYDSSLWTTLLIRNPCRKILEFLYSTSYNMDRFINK

[6] = biological target: T6, 17-beta-hydroxysteroid dehydrogenase type 2 (Homo sapiens) (UniProt P37059); assay: Inhibition of 17beta-HSD2 (unknown origin) expressed in HEK293 cells lysate assessed as residual enzyme activity at 20 uM; type: cell-free; outline: as §4
T6 sequence (whole entry): T4 sequence (P37059 whole entry)

[7] = biological target: T5, 11-beta-hydroxysteroid dehydrogenase 1; assay: Inhibition of 11beta-HSD1 (unknown origin) expressed in HEK293 cells lysate; type: cell-free; outline: as §1
Target sequence in this assay (P28845 whole entry): as the sequence (P28845 whole entry, looked up) above

[8] = biological target: T4, 17-beta-hydroxysteroid dehydrogenase type 2; assay: Inhibition of 17beta-HSD2 (unknown origin) expressed in intact HEK293 cells; type: cell-based
Outline: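 Transfected HEK-293 cells were seeded at 15 000 cells/well 24 h after transfection and assayed 24 h later in charcoal-treated DMEM. Inhibitor was preincubated 20 min at 37 °C, followed by 190 nM unlabeled plus 10 nM radiolabeled estradiol for 20 min. Reactions stopped with excess estradiol/estrone. Steroids separated by TLC and measured by scintillation counting.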

[9] = biological target: T7, 17-beta-hydroxysteroid dehydrogenase type 3 (Homo sapiens, UniProt P37058); assay: Inhibition of 17beta-HSD3 (unknown origin) expressed in intact HEK293 cells; type: cell-based; outline: as §3
T7 sequence (P37058 whole entry): T3 sequence (whole entry)

[10] = biological target: T8, 17-beta-hydroxysteroid dehydrogenase type 1 (Homo sapiens, UniProt P14061); assay: Inhibition of 17beta-HSD1 (unknown origin) expressed in HEK293 cells lysate; type: cell-free; outline: as §2
T8 sequence (P14061 whole entry): T2 sequence (whole entry)

| SMILES | Activity [1] [%] | Activity [2] [%] | IC50 [4] [µM] | Activity [6] [%] | also measured |
| --- | --- | --- | --- | --- | --- |
| O=S(=O)(Nc1cccc(O)c1)c1ccc(Br)cc1 | > 70 | > 70 | 4.9 |  | Activity [3]: > 70%; Activity [5]: > 70% |
| Cc1cc(Br)c(OCC(=O)N/N=C/c2c(C)cc(O)cc2O)c(Br)c1 |  |  |  | 64 |  |
| COc1ccc(NS(=O)(=O)c2cc(C)ccc2C)cc1 |  |  |  | > 70 |  |
| O=S(=O)(Nc1cccc(Cl)c1)c1ccc(F)cc1 |  |  |  | > 70 |  |
| COc1ccc(S(=O)(=O)Nc2ccc(C)c(O)c2)cc1 |  |  |  | 47 |  |
| O=C(CSc1ncccn1)Nc1cccc2nsnc12 |  |  |  | > 70 |  |
| COc1ccc(S(=O)(=O)Nc2cccc(O)c2)c2c1CCCC2 | > 70 | 53 | 15 |  | Activity [3]: > 70%; IC50 [7]: 13 µM |
| Cc1cc(C)c(S(=O)(=O)Nc2cccc(O)c2)cc1C | > 70 | > 70 | 3.3 |  | Activity [3]: 43%; Activity [5]: > 70% |
| Cc1ccc(NS(=O)(=O)c2ccc(Cl)cc2)cc1O |  |  |  | 45 |  |
| COc1ccccc1OS(=O)(=O)c1ccc(NC(C)=O)cc1 |  |  |  | > 70 |  |
| Cc1cc(C)c(OCC(=O)N/N=C/c2ccc(O)cc2O)c(Br)c1 | 61 | 52 | 4.1 | 9 | IC50 [8]: 23 µM; Activity [5]: 69%; IC50 [9]: 1.6 µM |
| CC(C)(C)c1ccc(S(=O)(=O)Oc2ccccc2O)cc1 | > 70 | > 70 | 0.24 | 6 | IC50 [8]: 0.52 µM; IC50 [9]: 8.5 µM; IC50 [7]: 2.1 µM |
| Cc1cc(S(=O)(=O)Nc2cccc(O)c2)c(C)cc1Cl | > 70 |  | 1 |  | Activity [3]: 53%; Activity [5]: > 70%; IC50 [10]: 18 µM |
| CC(=O)Nc1ccccc1OS(=O)(=O)c1ccc(C)c(C)c1 |  |  |  | > 70 |  |
| CCC(=O)c1ccc(OS(=O)(=O)c2ccc(NC(C)=O)cc2)cc1 |  |  |  | 67 |  |
| COc1ccc(/C=N/NC(=O)COc2c(Br)cc(C)cc2Br)c(OC)c1 |  |  |  | 38 |  |
| Cc1ccc(C)c(S(=O)(=O)Nc2ccc(O)cc2)c1 |  |  |  | 39 |  |
| COc1cc(C)c(S(=O)(=O)Nc2cccc(O)c2)cc1C | > 70 | > 70 | 6.9 | 15 | Activity [3]: > 70%; Activity [5]: > 70% |
| O=S(=O)(Nc1ccc(F)c(Cl)c1)c1ccc(F)cc1 |  |  |  | 45 |  |
| O=C(CSc1nccc(O)n1)Nc1cccc2nsnc12 | > 70 | > 70 | 1.5 | 8 | Activity [3]: > 70%; IC50 [8]: 1.1 µM; Activity [5]: > 70% |

| SMILES | Activity [1] [%] | Activity [2] [%] | IC50 [4] [µM] | Activity [6] [%] | also measured |
| --- | --- | --- | --- | --- | --- |
| COc1ccc(S(=O)(=O)Nc2ccc(O)c3c2CCCC3)cc1 | > 70 | > 70 | 9.6 |  | Activity [3]: > 70%; IC50 [7]: 8.1 µM |
| CCc1ccc(CC)c(S(=O)(=O)Nc2cc(OC)ccc2OC)c1 |  |  |  | > 70 |  |
| CC(=O)Nc1ccccc1NS(=O)(=O)c1c(C)c(C)cc(C)c1C |  |  |  | > 70 |  |
| C/C(=N\NC(=O)COc1ccc(C)cc1Br)c1ccc(O)cc1O |  |  |  | > 70 |  |
| CC(=O)Nc1ccc(S(=O)(=O)Oc2ccc3c(c2)NCCC3)cc1 |  |  |  | > 70 |  |
| Clc1ccc(Cl)c(-c2ccc(CNc3nn[nH]n3)o2)c1 | > 70 | > 70 | 33 | 29 | Activity [3]: > 70%; Activity [5]: > 70% |
| Cc1ccc(Cl)cc1NS(=O)(=O)c1ccc(F)cc1 |  |  |  | > 70 |  |
| COc1cc(C)c(S(=O)(=O)Nc2ccc(Cl)cc2)cc1C |  |  |  | > 70 |  |
| Cc1ccc(NS(=O)(=O)c2cccc(Br)c2)cc1O | > 70 | 58 | 6.3 |  | Activity [3]: > 70%; Activity [5]: > 70% |
| COc1ccccc1OS(=O)(=O)c1ccc(C(C)(C)C)cc1 |  |  |  | 51 |  |
| COc1ccc(NS(=O)(=O)c2ccc(Cl)cc2)cc1 |  |  |  | > 70 |  |
| O=S(=O)(Nc1ccc(O)c(Cl)c1)c1ccc(F)cc1 | > 70 | > 70 | 3 | 9 | IC50 [8]: 10 µM; Activity [5]: > 70%; IC50 [9]: 3.9 µM |
| O=S(=O)(Nc1ccccc1CO)c1ccc(Cl)cc1 |  |  |  | > 70 |  |
| Cc1ccc(NS(=O)(=O)c2cccc(C(F)(F)F)c2)cc1O | > 70 | > 70 | 7.1 | 25 | Activity [3]: > 70%; Activity [5]: > 70% |
| COc1cc(C)c(S(=O)(=O)Nc2ccc(C(=O)O)cc2)cc1C |  |  |  | > 70 |  |
| O=S(=O)(Nc1ccccc1F)c1ccc(Br)cc1 |  |  |  | > 70 |  |
| O=S(=O)(Nc1ccc(O)cc1)c1ccc(Cl)cc1 |  |  |  | 55 |  |
| CC(O)c1ccccc1NS(=O)(=O)c1ccc(F)cc1 (stereo not drawn) |  |  |  | > 70 |  |
| Cc1cc(S(=O)(=O)Nc2cc(Cl)ccc2O)ccc1F |  |  |  | 44 |  |
| Cc1cc(C)c(S(=O)(=O)Nc2ccc(O)cc2)c(C)c1 |  |  |  | 33 |  |
